In brackets after ≈: the same amount, converted by molar mass. Activity calls are given as the source filed them. No cut-off for these calls is given here.
Tests used:
[1] = AUC in mouse pneumoniae model at 5 mg/kg; assay type: ADME, organism-based; design: dose 5 mg/kg; settings: in vivo
Mus musculus [2] = test: Immunological activity in BALB/c mouse infected with Mycoplasma pneumoniae ATCC 29342 assessed as decrease in IP-10 level in bronchoalveolar lavage fluid at 10 mg/kg, sc on first day followed by regimen of 5 mg/kg for 5 days measured after 3 days; assay type: functional, organism-based
Summary of the method: (§1)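 In BALB/c females infected intranasally with 10^7 CFU M. pneumoniae, sc dosing ran daily from day 1: 10 mg/kg first, then 5 mg/kg; saline placebo. BAL (500 µl SP4 broth via trachea) was collected ~24 h after the last dose at 1, 3 or 6 days of therapy, and cytokine/chemokine concentrations were measured, given as mean ± SD. There were 10 mice/group per time point; t test and two-way ANOVA were used, P<0.05.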

Mus musculus [3] = test: Immunological activity in BALB/c mouse infected with Mycoplasma pneumoniae ATCC 29342 assessed as decrease in IL1-beta level in bronchoalveolar lavage fluid at 10 mg/kg, sc on first day followed by regimen of 5 mg/kg for 5 days measured after 1 days; assay type: functional, organism-based; summary of the method: as §1
Mus musculus [4] = test: Immunological activity in BALB/c mouse infected with Mycoplasma pneumoniae ATCC 29342 assessed as decrease in IL-5 level in bronchoalveolar lavage fluid at 10 mg/kg, sc on first day followed by regimen of 5 mg/kg for 5 days measured after 3 days; assay type: functional, organism-based; summary of the method: as §1
Mus musculus [5] = test: Immunological activity in BALB/c mouse infected with Mycoplasma pneumoniae ATCC 29342 assessed as decrease in IL-12 level in bronchoalveolar lavage fluid at 10 mg/kg, sc on first day followed by regimen of 5 mg/kg for 5 days measured after 3 days; assay type: functional, organism-based; summary of the method: as §1
Mus musculus [6] = test: Immunological activity in BALB/c mouse infected with Mycoplasma pneumoniae ATCC 29342 assessed as decrease in granulocyte-macrophage colony stimulating factor level in bronchoalveolar lavage fluid at 10 mg/kg, sc on first day followed by regimen of 5 mg/kg for 5 days measured after 3 days; assay type: functional, organism-based; summary of the method: as §1
[7] = system: Mycoplasmoides pneumoniae; test: Antimicrobial activity against Mycoplasma pneumoniae ATCC 29342 infected in BALB/c mouse assessed as decrease in bacterial infection-induced parenchymal cell histopathology at 10 mg/kg, sc on first day followed by regimen of 5 mg/kg for 5 days measured after 3 days; assay type: functional, organism-based; settings: M129
Summary of the method: (§2)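 Infected BALB/c mice (2-month-old females, intranasal 10^7 CFU M. pneumoniae, day 0) dosed sc daily from day 1: 10 mg/kg then 5 mg/kg, saline vehicle/placebo. Lungs with trachea fixed in 10% buffered formalin ~24 h after last dose, whole-mount paraffin sections stained H&E and scored for histopathology (HPS) and parenchymal pneumonia subscore; 10 mice/group per time point, two experiments; two-way ANOVA and t test.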

[8] = system: Mycoplasmoides pneumoniae; test: Antimicrobial activity against Mycoplasma pneumoniae by agar dilution method; assay type: functional
Mus musculus [9] = test: Immunological activity in BALB/c mouse infected with Mycoplasma pneumoniae ATCC 29342 assessed as decrease in IL1-beta level in bronchoalveolar lavage fluid at 10 mg/kg, sc on first day followed by regimen of 5 mg/kg for 5 days measured after 3 days; assay type: functional, organism-based; summary of the method: as §1
Mus musculus [10] = test: Immunological activity in BALB/c mouse infected with Mycoplasma pneumoniae ATCC 29342 assessed as decrease in IL-4 level in bronchoalveolar lavage fluid at 10 mg/kg, sc on first day followed by regimen of 5 mg/kg for 5 days measured after 3 days; assay type: functional, organism-based; summary of the method: as §1
Mus musculus [11] = test: Immunological activity in BALB/c mouse infected with Mycoplasma pneumoniae ATCC 29342 assessed as decrease in IL-6 level in bronchoalveolar lavage fluid at 10 mg/kg, sc on first day followed by regimen of 5 mg/kg for 5 days measured after 3 days; assay type: functional, organism-based; summary of the method: as §1
[12] = system: Mycoplasmoides pneumoniae; test: Antimicrobial activity against Mycoplasma pneumoniae ATCC 29342 infected in BALB/c mouse assessed as decrease in bacterial count in bronchoalveolar lavage fluid at 10 mg/kg, sc on first day followed by regimen of 5 mg/kg for 5 days measured after 6 days; assay type: functional, organism-based; settings: M129
Summary of the method: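 Female BALB/c mice, 2 months old, inoculated intranasally once (day 0) with 10^7 CFU M. pneumoniae in 50 µl SP4 broth under isoflurane. From day 1, sc once daily for 6 days: 10 mg/kg day 1, then 5 mg/kg, in sterile 0.9% NaCl; saline placebo. BAL with 500 µl SP4 broth ~24 h after last dose; undiluted and 10-fold dilutions plated on SP4 agar at 37°C; colonies counted as log10 CFU/ml; 10 mice/group, two experiments.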

Mus musculus [13] = test: Immunological activity in BALB/c mouse infected with Mycoplasma pneumoniae ATCC 29342 assessed as decrease in INF-gamma level in bronchoalveolar lavage fluid at 10 mg/kg, sc on first day followed by regimen of 5 mg/kg for 5 days measured after 1 days; assay type: functional, organism-based; summary of the method: as §1
[14] = Ratio of Cmax in human lung to Cmax in human serum at […] followed by […] regimen for every 12 hrs; assay type: ADME, organism-based
Mus musculus [15] = test: Immunological activity in BALB/c mouse infected with Mycoplasma pneumoniae ATCC 29342 assessed as decrease in MIG level in bronchoalveolar lavage fluid at 10 mg/kg, sc on first day followed by regimen of 5 mg/kg for 5 days measured after 3 days; assay type: functional, organism-based; summary of the method: as §1
[16] = AUC (0 to 24 hrs) in human serum at […] followed by regimen of […] for every 12 hrs; assay type: ADME, organism-based; design: time < 24 hr, route intravenous
Mus musculus [17] = test: Immunological activity in BALB/c mouse infected with Mycoplasma pneumoniae ATCC 29342 assessed as decrease in IL-10 level in bronchoalveolar lavage fluid at 10 mg/kg, sc on first day followed by regimen of 5 mg/kg for 5 days measured after 3 days; assay type: functional, organism-based; summary of the method: as §1
Mus musculus [18] = test: Immunological activity in BALB/c mouse infected with Mycoplasma pneumoniae ATCC 29342 assessed as decrease in INF-gamma level in bronchoalveolar lavage fluid at 10 mg/kg, sc on first day followed by regimen of 5 mg/kg for 5 days measured after 3 days; assay type: functional, organism-based; summary of the method: as §1
Mus musculus [19] = test: Immunological activity in BALB/c mouse infected with Mycoplasma pneumoniae ATCC 29342 assessed as decrease in IL-2 level in bronchoalveolar lavage fluid at 10 mg/kg, sc on first day followed by regimen of 5 mg/kg for 5 days measured after 3 days; assay type: functional, organism-based; summary of the method: as §1
[20] = Ratio of AUC in human alveolar cells to AUC in human serum at […] followed by […] regimen for every 12 hrs; assay type: ADME, organism-based, Pneumocyte; settings: read-out: Ratio AUC
Mus musculus [21] = test: Immunological activity in BALB/c mouse infected with Mycoplasma pneumoniae ATCC 29342 assessed as decrease in MIP-1alpha level in bronchoalveolar lavage fluid at 10 mg/kg, sc on first day followed by regimen of 5 mg/kg for 5 days measured after 3 days; assay type: functional, organism-based; summary of the method: as §1
[22] = Cmax in human serum at […] followed by regimen of […] for every 12 hrs; assay type: ADME, organism-based; design: route intravenous
Mus musculus [23] = test: Immunological activity in BALB/c mouse infected with Mycoplasma pneumoniae ATCC 29342 assessed as decrease in IL1-beta level in bronchoalveolar lavage fluid at 10 mg/kg, sc on first day followed by regimen of 5 mg/kg for 5 days measured after 6 days; assay type: functional, organism-based; summary of the method: as §1
[24] = system: Mycoplasmoides pneumoniae; test: Antimicrobial activity against Mycoplasma pneumoniae ATCC 29342 infected in BALB/c mouse assessed as decrease in bacterial infection-induced lung histopathology at 10 mg/kg, sc on first day followed by regimen of 5 mg/kg for 5 days measured after 3 days; assay type: functional, organism-based; settings: M129; summary of the method: as §2
Mus musculus [25] = test: Immunological activity in BALB/c mouse infected with Mycoplasma pneumoniae ATCC 29342 assessed as decrease in IL-12 level in bronchoalveolar lavage fluid at 10 mg/kg, sc on first day followed by regimen of 5 mg/kg for 5 days measured after 1 days; assay type: functional, organism-based; summary of the method: as §1
Mus musculus [26] = test: Immunological activity in BALB/c mouse infected with Mycoplasma pneumoniae ATCC 29342 assessed as decrease in MCP-1 level in bronchoalveolar lavage fluid at 10 mg/kg, sc on first day followed by regimen of 5 mg/kg for 5 days measured after 3 days; assay type: functional, organism-based; summary of the method: as §1
Mus musculus [27] = test: Immunological activity in BALB/c mouse infected with Mycoplasma pneumoniae ATCC 29342 assessed as decrease in INF-gamma level in bronchoalveolar lavage fluid at 10 mg/kg, sc on first day followed by regimen of 5 mg/kg for 5 days measured after 6 days; assay type: functional, organism-based; summary of the method: as §1
Mus musculus [28] = test: Immunological activity in BALB/c mouse infected with Mycoplasma pneumoniae ATCC 29342 assessed as decrease in TNFalpha level in bronchoalveolar lavage fluid at 10 mg/kg, sc on first day followed by regimen of 5 mg/kg for 5 days measured after 3 days; assay type: functional, organism-based; summary of the method: as §1
Mus musculus [29] = test: Immunological activity in BALB/c mouse infected with Mycoplasma pneumoniae ATCC 29342 assessed as decrease in KC level in bronchoalveolar lavage fluid at 10 mg/kg, sc on first day followed by regimen of 5 mg/kg for 5 days measured after 3 days; assay type: functional, organism-based; summary of the method: as §1
Mus musculus [30] = test: Immunological activity in BALB/c mouse infected with Mycoplasma pneumoniae ATCC 29342 assessed as decrease in IL-12 level in bronchoalveolar lavage fluid at 10 mg/kg, sc on first day followed by regimen of 5 mg/kg for 5 days measured after 6 days; assay type: functional, organism-based; summary of the method: as §1
Mus musculus [31] = test: Immunological activity in BALB/c mouse infected with Mycoplasma pneumoniae ATCC 29342 assessed as decrease in MIG level in bronchoalveolar lavage fluid at 10 mg/kg, sc on first day followed by regimen of 5 mg/kg for 5 days measured after 1 days; assay type: functional, organism-based; summary of the method: as §1
Mus musculus [32] = test: Immunological activity in BALB/c mouse infected with Mycoplasma pneumoniae ATCC 29342 assessed as decrease in MIG level in bronchoalveolar lavage fluid at 10 mg/kg, sc on first day followed by regimen of 5 mg/kg for 5 days measured after 6 days; assay type: functional, organism-based; summary of the method: as §1

For `CN(C)c1cc(NC(=O)CNC(C)(C)C)c(O)c2c1C[C@H]1C[C@H]3[C@H](N(C)C)C(O)=C(C(N)=O)C(=O)[C@@]3(O)C(O)=C1C2=O` [TIGECYCLINE], which AUC [1] is on record?
The AUC was 2900 ng·h/mL.

What about the Activity (Mus musculus [2]) of the same compound?
The Activity was “Active”.

And the Activity (Mus musculus [3])?
The Activity was “Active”.

And the Activity (Mus musculus [4])?
Its Activity is “inactive”.

What about the Activity (Mus musculus [5]) of the same compound?
The Activity was “Active”.

And the Activity (Mus musculus [6])?
Its Activity is “inactive”.

What about the Activity [7] of the same compound?
Its Activity is “Active”.

And the MIC [8]?
The MIC was 0.06 µg/mL (≈ 0.102 µM).

And the Activity (Mus musculus [9])?
The Activity was “Active”.

What about the Activity (Mus musculus [10]) of the same compound?
The Activity was “inactive”.

What about the Activity (Mus musculus [11]) of the same compound?
Its Activity is “inactive”.

And the Activity [12]?
The Activity was “Active”.

What about the Activity (Mus musculus [13]) of the same compound?
The Activity was “Active”.

And the Kp at 12 h [14]?
Its Kp at 12 h is 8.6.

What about the Activity (Mus musculus [15]) of the same compound?
Its Activity is “Active”.

And the AUC at 24 h [16]?
The AUC at 24 h was 4700 ng·h/mL.

And the Activity (Mus musculus [17])?
The Activity was “inactive”.

And the Activity (Mus musculus [18])?
Its Activity is “Active”.

What about the Activity (Mus musculus [19]) of the same compound?
The Activity was “inactive”.

And the Kp at 12 h [20]?
Its Kp at 12 h is 78.

And the Activity (Mus musculus [21])?
The Activity was “Active”.

What about the Cmax [22] of the same compound?
The Cmax was 630 ng/mL.

What about the Activity (Mus musculus [23]) of the same compound?
The Activity was “Active”.

And the Activity [24]?
Its Activity is “Active”.

What about the Activity (Mus musculus [25]) of the same compound?
Its Activity is “Active”.

What about the Activity (Mus musculus [26]) of the same compound?
Its Activity is “inactive”.

What about the Activity (Mus musculus [27]) of the same compound?
Its Activity is “Active”.

What about the Activity (Mus musculus [28]) of the same compound?
The Activity was “Active”.

And the Activity (Mus musculus [29])?
Its Activity is “inactive”.

What about the Activity (Mus musculus [30]) of the same compound?
The Activity was “Active”.

What about the Activity (Mus musculus [31]) of the same compound?
Its Activity is “Active”.

What about the Activity (Mus musculus [32]) of the same compound?
The Activity was “Active”.

Source: ChEMBL document CHEMBL1649131, “Tigecycline therapy significantly reduces the concentrations of inflammatory pulmonary cytokines and chemokines in a murine model of Mycoplasma pneumoniae pneumonia” (Antimicrob Agents Chemother, 2009)
